Screens (PubChem BioAssay)
Most compounds without a hit are left out; they make up all but 1.6% or so of the library.
SUMO HTRF inh: inhibitors of human SUMOylation (UBC9); HTRF SUMOylation assay, SAE1/SAE2 + UBC9, in vitro; 290,000 tested, 0.36% active; P63279; inhibition, % at 35 µM; AID 2006; in the data active = inhibition above about 50%, passing the limit was not always enough
TbMetRS inhib: blocks T. brucei methionyl-tRNA synthetase activity. AID 624268. purified T. brucei MetRS, ATP depletion, Kinase-Glo luminescence. inhibition, % at 11.9 µM. 360,000 tested, 0.4% active;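 active = inhibition above a per-plate cutoff of the control wells' mean inhibition plus 3 SD, cut at about 5.5% in these data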;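 also: 0% = DMSO wells median and 100% = median of wells with control inhibitor compound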
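Measured by: Kinase-Glo luciferase luminescence reporting remaining unconsumed ATP. Material: purified T. brucei MetRS enzyme. Doses: 11.9 µM compound single dose, 0.9% DMSO. Medium: HEPES buffer containing pyrophosphatase, BSA, spermine, DTT. Times: 15 min preincubation, 2 h reaction, all 25 °C. Reagent: methionine, ATP and bulk E. coli tRNA.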
eIF4E-4G inh: inhibitors of eIF4E and eIF4G interaction in translation initiation. P63073+Q04637. TR-FRET eIF4E-eIF4GI(517-606) binding, 2 h. inhibition, % at 21.7 µM. 220,000 tested, 0.37% active;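 also: 0% = full FRET control wells and 100% = background wells lacking eIF4GI fragment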
14-3-3 Bad PPI: disrupts binding of bovine 14-3-3 zeta to phospho-Bad peptide. inhibition, % at 21.7 µM. 220,000 tested, 0.71% active. TR-FRET 14-3-3zeta/Dy647-pBad peptide displacement, 1 h. P63103. AID 781;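 active = inhibition above about 70%, limit read from the data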;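 also: 0% = full 14-3-3 plus peptide FRET controls and 100% = background without 14-3-3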
Target sequence (P63103 whole entry, looked up): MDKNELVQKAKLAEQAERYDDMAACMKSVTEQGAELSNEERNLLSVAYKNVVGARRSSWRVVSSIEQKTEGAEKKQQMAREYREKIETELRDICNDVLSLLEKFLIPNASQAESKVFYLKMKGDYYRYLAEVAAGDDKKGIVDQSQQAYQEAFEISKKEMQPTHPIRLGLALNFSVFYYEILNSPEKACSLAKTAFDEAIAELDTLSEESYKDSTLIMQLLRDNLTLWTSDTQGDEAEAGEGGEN
p97 inhibitor: human p97 ATPase inhibition; inhibition, % at 8 µM; 220,000 tested, 0.42% active; AID 1481; recombinant p97 ATPase, Kinase-Glo ATP luminescence, 3 h; P55072; in the data active = inhibition above about 15%;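 also: 0% = DMSO vehicle and 100% = wells lacking enzyme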
NCF1 inh: inhibitors of human p47phox binding; P14598; p47phox/p22phox peptide binding, fluorescence polarization, 2 h; 220,000 tested, 0.53% active; inhibition, % at 24.7 µM;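 also: 0% = p47phox with labelled peptide and 100% = labelled peptide alone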
Target sequence (P14598 whole entry, looked up): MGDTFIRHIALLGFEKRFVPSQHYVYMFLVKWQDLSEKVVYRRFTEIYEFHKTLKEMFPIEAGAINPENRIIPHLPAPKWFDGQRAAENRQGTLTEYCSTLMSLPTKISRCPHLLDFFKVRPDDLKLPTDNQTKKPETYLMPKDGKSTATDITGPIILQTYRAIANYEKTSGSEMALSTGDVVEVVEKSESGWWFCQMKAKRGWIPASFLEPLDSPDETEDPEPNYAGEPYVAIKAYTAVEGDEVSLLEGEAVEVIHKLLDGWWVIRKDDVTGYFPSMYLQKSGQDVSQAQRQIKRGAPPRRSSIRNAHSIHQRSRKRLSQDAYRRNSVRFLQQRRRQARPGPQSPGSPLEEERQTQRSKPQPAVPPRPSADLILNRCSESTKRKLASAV
Starred values were filed as active, the others as inactive; . = no result shown; [ ] = dose if it differs, or a comment.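 The calls were made as follows, unless noted: active = inhibition above about 30% (limit read from the data); inactive = the rest.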

SMILES	SUMO HTRF inh	TbMetRS inhib	eIF4E-4G inh	14-3-3 Bad PPI	p97 inhibitor	NCF1 inh
N#C/C(=C/c1ccc(N2CCCC2)c([N+](=O)[O-])c1)c1nc2ccccc2[nH]1	-46.7	0.0	8.1	24.8	4.3	-5.2
O=C(Cn1nc(C(=O)O)c2ccccc2c1=O)Nc1ccc2c(c1)C(=O)c1ccccc1C2=O	14.0	.	-4.8	80.3*	10.1	-9.8
COc1ccc(/C=N/NC(=O)CCN2CCN(c3ccccc3)CC2)c(OC)c1OC	-0.4	-0.8	0.1	-8.9	0.6	3.0
CSc1ccc(CN2CCC(C)(Oc3ccc(C(C)=O)cc3)C2)cc1 (centres undefined)	.	0.4	.	.	.	.
Cc1ccc(C(=O)C(C)OC(=O)CNS(=O)(=O)c2ccc(C)cc2)cc1 (centres undefined)	.	-0.3	.	.	.	.
COC(=O)c1ccc(NC(=O)COc2ccc(S(=O)(=O)NC(C)C)cc2)cc1	5.9	-0.2	-0.3	3.1	-2.2	-6.9
Cc1ccc(NC(=O)NNS(=O)(=O)c2ccc(Br)cc2)cc1	-1.5	1.5	-0.4	-0.8	2.2	-16.6
CCOC(=O)[C@]12CCC=C1N(Cc1cccc3ccccc13)C(=O)[C@H](CC(=O)N1CCSCC1)C2	.	-1.2	.	.	.	.
CCOC(=O)c1ccc(N2C(=O)CC(NNC(=O)c3ccc(Br)s3)C2=O)cc1 (centres undefined)	10.6	-0.2	-3.0	2.1	5.6	-14.9
Cn1nccc1C(=O)OCC(=O)Nc1cccc(Cl)c1	.	0.0	.	.	.	.
CCCCNC(=O)C1C(c2ccc(C(F)(F)F)cc2)=Nc2ccccc2N1C(=O)c1cccc2ccccc12 (centres undefined)	.	-0.8	.	.	.	.
CC(C)c1cc(Cn2c3ccccc3c(=O)n2C(C)Cn2cc(-c3ccccc3)nn2)on1 (centres undefined)	.	0.4	.	.	.	.
Cc1ccc(/C=C/C(O)=C2/C(=O)N(C)C3(C)CC2c2ccccc2O3)cc1 (centres undefined)	22.0	-1.0	96.7*	-10.8	-0.5	0.4
Cn1cccc1C(=O)OCc1cc(-c2ccco2)on1	.	-0.2	.	.	.	.
CC(/C=N\NC(=O)CN1CCN(S(=O)(=O)c2ccc(C)cc2)CC1)=C\c1ccccc1	-27.0	-0.2	32.5*[fluorescence artefact?]	80.5*[fluorescence artefact?]	-7.1	-9.9
COc1ccc(N/C(=C(/C(Cl)=C(Cl)Cl)[N+](=O)[O-])n2nnc3ccccc32)cc1	14.5	.	0.3	78.6*	2.9	-3.4
O=C(NCc1nc2ccccc2[nH]1)C1=C[C@H](C2CCCCC2)C[C@H](OCc2ccc(CO)cc2)O1	-5.9	4.8	-1.8	-12.2	3.0	4.7
CC(C)(C)NC(=O)C(c1cc2ccccc2o1)n1c(-c2ccc(-c3ccccc3)cc2)nc2ccccc21 (centres undefined)	.	-0.2	.	.	.	.
C=CCc1cccc(/C=N/NC(=O)CCCNc2ccc(C)cc2)c1O	-23.3	0.1	-2.3	5.3	-9.7	94.2*
Cc1ccc2c(c1)C1C=CCC1C(C(=O)O)N2 (centres undefined)	60.0*	.	65.3*[fluorescence artefact?]	85.9*[fluorescence artefact?]	9.1	5.9
O=C(c1ccccc1)N1CCN(C2CCCCCC2)CC1	23.3	-1.1	6.5	72.3*	-6.3	-5.5
COc1ccc(C(OC(=O)c2c(C)noc2C)C(=O)NC2CCCC2)cc1 (centres undefined)	7.6	0.1	7.9	81.9*	3.7	12.4
O=C1CCCN1CC(O)CS(=O)(=O)Cc1ccc(Cl)c(Cl)c1 (centres undefined)	-8.9	-0.3	.	.	.	.
Nc1nccc(SCc2ccccc2)n1	.	-0.1	.	.	.	.
NC(=S)N/N=C/c1coc2cc(Br)ccc2c1=O	18.8	0.8	-5.4	-3.7	-2.5	-8.8
SMILES	SUMO HTRF inh	TbMetRS inhib	eIF4E-4G inh	14-3-3 Bad PPI	p97 inhibitor	NCF1 inh
CN1CCC(N(C)C(=O)/C(C#N)=C\c2ccc(OC(F)F)cc2)CC1	.	-0.4	.	.	.	.
O=S(=O)(c1ccc(N2CCC(c3ccc(Cl)cc3)=N2)cc1)N(CCO)CCO	41.3	-1.1	-0.6	-2.5	-2.2	-22.1
COc1ccc(C(C)NCCC(c2ccc(OC(C)C)cc2)c2ccccc2OC)cc1 (centres undefined)	-22.5	0.1	.	.	.	.
CC(C)[C@H](NC(=O)C1(c2ccccc2)CCN(C(=O)OC(C)(C)C)CC1)C(=O)O	8.7	-1.9	-5.0	-1.4	-6.0	58.2*
Cc1cc(NC2CCCCC2)nc(-c2ccccc2O)n1	26.9	-0.4	1.4	22.3	-0.3	-1.6
Cc1ccc(CN2CCN(Cc3ccccc3C(F)(F)F)CC2)cc1	-8.4	0.1	-3.0	80.5*	-0.9	0.4
CCOC(=O)CCn1c2nc(C)cc(C)c2c(=O)n1-c1ccccc1	33.2	-0.3	.	.	1.3	33.9*
COc1cc2c(cc1NC(=S)NC(=O)/C=C/c1ccc(OC)c(OC)c1)oc1ccccc12	-15.6	-1.4	16.6	80.7*[fluorescence artefact?]	8.1	36.7*
Cn1c2ccccc2c2c(C(=O)NCCCN3CCCC3=O)cn(C3CCCCC3)c(=O)c21	11.4	-0.7	.	.	1.8	-6.9
Nc1sc(Cc2ccccc2)cc1C(=O)c1c(-c2ccccc2)[nH]c2ccccc12	.	0.9	.	.	.	.
O=C(Cn1ncc(Cl)c(Cl)c1=O)Nc1ccc2c(c1)OCO2	.	0.5	.	.	.	.
Cn1c(SCC(=O)Nc2ccc3[nH]c(=O)[nH]c3c2)nnc1-c1ccccc1	3.4	-0.2	.	.	.	.
Cc1cccc(NC(=O)CN2C(=O)S/C(=C\c3ccc(O)c([N+](=O)[O-])c3)C2=O)c1	2.6	2.4	-4.5	1.3	1.4	-11.0
S=C(NCCSCc1ccc(Cl)cc1Cl)Nc1ccccc1	-24.3	69.7*	-4.2	6.5	1.4	-8.2
Cc1ccc(C(=O)N2CCCC2)cc1Br	10.9	0.2	.	.	-4.2	92.2*
CCc1nc2c(c(=O)c3ccccc3n2C)c(=O)n1CCc1ccc(OC)cc1	8.2	.	0.4	88.2*	7.0	4.8
COc1cc(/C=C2/SC(=O)N(Cc3ccccc3Cl)C2=O)ccc1OCc1ccncc1	-6.5	0.2	-2.6	3.3	6.2	31.5*
C[N+]1(CC(=O)Nc2ccccc2Cl)CCN(C(=O)c2cccs2)CC1	5.6	-0.4	3.4	-1.4	3.6	93.6*
CCN(CC)CCOC(=O)c1ccc(N/C=C(/C#N)c2nc(-c3cc4ccccc4oc3=O)cs2)cc1	55.2*	-0.6	.	.	.	.
Cc1cc(C)c2c(N)c(C(=O)c3ccc(Cl)cc3)sc2n1	5.6	-0.3	3.1	15.3	9.4	8.9
Oc1cc2c(cc1C(c1ccc(Cl)c(Cl)c1)N1CCCC1)OCO2 (centres undefined)	-16.0	1.5	37.8*	17.6	8.1	10.6
Cc1cc(-c2n[nH]c(=S)n2Cc2ccccc2)cs1	11.4	-0.4	6.6	12.3	-2.5	41.0*
Cc1ccccc1NC(=O)CN1C(=O)COc2ccc(Cl)cc21	-15.7	0.7	-4.7	8.2	15.0*	-8.5
CC1=CC(=C2C(=O)c3ccccc3C2=O)C=C(C)O1	-13.3	-0.7	-38.2	-104.2	-1.8	69.5*
Cc1ccc2c(c1)[nH]c1c(N3CCN(Cc4ccccc4)CC3)ncnc12	5.2	0.3	5.6	-5.4	6.9	-37.8
O=C1c2cccc3cc([N+](=O)[O-])cc(c23)C(=O)N1/N=C/c1ccc(O)cc1O	13.0	-0.3	13.4	97.3*	8.5	-52.0
Clc1ccccc1CSc1nnc(-c2ccncc2)o1	12.4	-0.5	-7.3	-10.7	-5.1	-2.1
CCN(c1ccccc1)S(=O)(=O)c1ccc(Cl)c(NC(=O)CN(C)C2CCN(C)CC2)c1	23.6	0.3	0.7	90.3*	-5.2	6.5
COCCCN1C(=O)C(CC(=O)NCCN2CCOCC2)CC(C(=O)N(C(C)C)C(C)C)=C1C (centres undefined)	.	0.1	.	.	.	.
